Reference: ChEMBL document CHEMBL1142002, “Design, synthesis and biological evaluation of novel bicyclic beta-lactams as potential antimalarials” (Bioorg Med Chem Lett, 2005)

Columns and labels:
Plasmodium falciparum [1] = experiment: (§1) In vitro antimalarial activity for chloroquine-sensitive Plasmodium falciparum in schizont maturation assay; type: functional
Summary of the method: (§2)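 Chloroquine-sensitive P. falciparum, sorbitol-synchronized ring stages, cultured in O+ human RBCs in RPMI 1640 with 10% human serum at 37 °C under 5% CO2. Duplicate wells held erythrocytes at 2% ring-stage parasitaemia across double dilutions of compound. After 24 h, Giemsa smears were scored for mature schizonts among 200 asexual parasites. Inhibition was calculated as (1 − Nt/Nc)×100 against medium-only controls.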

Plasmodium falciparum [2] = experiment: (§3) In vitro antimalarial activity for chloroquine-resistant Plasmodium falciparum in schizont maturation assay; type: functional
Summary of the method: (§4)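 P. falciparum (lab chloroquine-sensitive strains; resistant field isolate from Jagadalpur patients) in O+ human RBCs, RPMI 1640 + 10% human serum, 37 °C, 5% CO2; sorbitol-synchronized rings at 2% in erythrocytes. Double dilutions, duplicate wells, 24 h. Giemsa smears: mature schizonts counted among 200 asexual parasites; inhibition = (1 − Nt/Nc) × 100.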

Plasmodium falciparum [3] = experiment: as §1; type: functional, organism-based; summary of the method: as §4
Plasmodium falciparum [4] = experiment: as §3; type: functional, organism-based; summary of the method: as §4
Plasmodium falciparum [5] = experiment: In vitro antimalarial activity as schizont maturation against drug-sensitive Plasmodium falciparum; type: functional; summary of the method: as §2
Plasmodium falciparum [6] = experiment: In vitro antimalarial activity as schizont maturation against drug-resistant Plasmodium falciparum; type: functional; summary of the method: as §4

SMILES | IC90 (Plasmodium falciparum [1]) [µM] | IC99 (Plasmodium falciparum [1]) [µM] | IC90 (Plasmodium falciparum [2]) [µM] | IC99 (Plasmodium falciparum [2]) [µM] | IC50 (Plasmodium falciparum [3]) [µM] | IC50 (Plasmodium falciparum [4]) [µM] | IC90 (Plasmodium falciparum [5]) [nM] | IC90 (Plasmodium falciparum [6]) [nM]
O=C1NC2CCCC12 (stereo unspecified) | 31.9 | 42.2 | 34.5 | 48.7 | 13.5 | 12.4 | – | –
O=C1C2CC=CC=CC2N1Cc1ccccc1 (stereo unspecified) | 2.8 | 3.2 | 2.9 | 3.3 | 1.8 | 1.8 | – | –
O=C1NC2CCCCCCC12 (stereo unspecified) | 33.7 | 51.2 | 33.9 | 54.8 | 8.1 | 8.4 | – | –
O=C1NC2CC/C=C\CCC12 (stereo unspecified) | 25.4 | 43.4 | 26.1 | 48.7 | 6.8 | 7.3 | – | –
O=C1C2CCCCCCC2N1Cc1ccccc1 (stereo unspecified) | 18.8 | 25.2 | 19.4 | 27.4 | 8.1 | 7.9 | – | –
O=C1C2CCCC2N1Cc1ccccc1 (stereo unspecified) | 11.2 | 12.3 | 12.4 | 14.5 | 6.5 | 7.4 | – | –
O=C1C2CC=CCC2N1Cc1ccccc1 (stereo unspecified) | 5.6 | 6.1 | 6.1 | 6.4 | 1.5 | 1.6 | – | –
O=C1NC2CC=CCC12 (stereo unspecified) | 19.3 | 23.2 | 21.2 | 25.3 | 9.1 | 8.7 | – | –
O=C1NC2C=CC=CCC12 (stereo unspecified) | 14.5 | 20.1 | 15.4 | 24.8 | – | 4.6 | – | –
O=C1C2CC/C=C\CCC2N1Cc1ccccc1 (stereo unspecified) | 10.7 | 13.3 | 11.4 | 14.5 | 5.4 | 5.8 | – | –
CCN(CC)CCCC(C)Nc1ccnc2cc(Cl)ccc12 (stereo unspecified) [CHLOROQUINE] | – | – | – | – | – | – | 50 | 500
